Results gathered from unrelated publications.
Lines come from different studies, so protocols differ.
MAL12: Alpha-glucosidase MAL12 (MAL12, Saccharomyces cerevisiae S288c, UniProt P53341)

Cn1c(=O)c2c(ncn2C)n(C)c1=O — IC50 (Solute carrier family 22 member 6 (SLC22A6, Homo sapiens, UniProt Q4U2R8); transporter uptake; inhibitor; radiometric; oocytes): 155 µM
NC(=S)N/N=C/c1cc2ccccc2nc1SCc1cn(CC(=O)Nc2ccccc2)nn1 — IC50 (MAL12; enzyme activity; inhibitor): 379 µM
COc1ccc(NC(=O)Cn2cc(COc3ccc(C(c4c(O)c5ccccc5oc4=O)c4c(O)c5ccccc5oc4=O)cc3OC)nn2)c(OC)c1 — IC50 (MAL12; enzyme activity; inhibitor; absorbance): 52 µM
COc1ccc(NC(=O)Cn2cc(CSc3nc4ccccc4cc3/C=N/NC(N)=S)nn2)cc1 — IC50 (MAL12; enzyme activity; inhibitor): 192 µM
C[C@@H]1O[C@@H](O[C@H]2[C@H](O[C@H]3CC[C@@]4(C)[C@@H](CC[C@]5(C)[C@@H]4CC=C4[C@@H]6CC(C)(C)CC[C@]6(C(=O)O[C@@H]6O[C@H](CO[C@@H]7O[C@H](CO)[C@@H](O)[C@H](O)[C@H]7O)[C@@H](O)[C@H](O)[C@H]6O)CC[C@]45C)[C@]3(C)CO)OC[C@H](O)[C@@H]2O)[C@H](O)[C@H](O)[C@H]1O — IC50 (MAL12; enzyme activity; inhibitor): 1.74 µM
NC(=S)N/N=C/c1cc2ccccc2nc1SCc1cn(CC(=O)Nc2ccc([N+](=O)[O-])cc2)nn1 — IC50 (MAL12; enzyme activity; inhibitor): 559 µM
C[C@@H]1O[C@@H](O[C@H]2[C@H](O[C@H]3CC[C@@]4(C)[C@@H](CC[C@]5(C)[C@@H]4CC=C4[C@@H]6CC(C)(C)CC[C@]6(C(=O)O)CC[C@]45C)[C@]3(C)CO)OC[C@H](O)[C@@H]2O)[C@H](O)[C@H](O)[C@H]1O — IC50 (MAL12; enzyme activity; inhibitor): 0.6 µM
NC(=S)N/N=C/c1cc2ccccc2nc1SCc1cn(CC(=O)Nc2ccc(O)cc2)nn1 — IC50 (MAL12; enzyme activity; inhibitor): 311 µM
COc1cc(C(c2c(O)c3ccccc3oc2=O)c2c(O)c3ccccc3oc2=O)ccc1OCc1cn(CC(=O)Nc2ccc([N+](=O)[O-])cc2)nn1 — IC50 (MAL12; enzyme activity; inhibitor; absorbance): 12.2 µM
CCOC(=O)[C@H]1O[C@@H]1C(=O)N[C@@H](CC(C)C)C(=O)NCCC(C)C — IC50 (Cathepsin S (CTSS, Homo sapiens, UniProt P25774); enzyme activity; inhibitor; fluorescence): 19.1 µM
C[C@@H]1O[C@@H](O[C@H]2[C@H](O)[C@@H](O)[C@H](OC[C@H]3O[C@@H](OC(=O)[C@]45CCC(C)(C)C[C@H]4C4=CC[C@@H]6[C@@]7(C)CC[C@H](O[C@@H]8OC[C@H](O)[C@H](O)[C@H]8O)[C@@](C)(CO)[C@@H]7CC[C@@]6(C)[C@]4(C)CC5)[C@H](O)[C@@H](O)[C@@H]3O)O[C@@H]2CO)[C@H](O)[C@H](O)[C@H]1O — IC50 (MAL12; enzyme activity; inhibitor): 1.65 µM
COc1cc(C(c2c(O)c3ccccc3oc2=O)c2c(O)c3ccccc3oc2=O)ccc1OCc1cn(CC(=O)Nc2cccc([N+](=O)[O-])c2)nn1 — IC50 (MAL12; enzyme activity; inhibitor; absorbance): 16.3 µM
Cc1ccc2oc(=O)cc(NCCO)c2c1 — IC50 (Alpha-1A adrenergic receptor (ADRA1A, Homo sapiens, UniProt P35348, I178V); calcium signal; antagonist): 331 µM
COc1cc(C(c2c(O)c3ccccc3oc2=O)c2c(O)c3ccccc3oc2=O)ccc1OCc1cn(CC(=O)Nc2ccccc2F)nn1 — IC50 (MAL12; enzyme activity; inhibitor; absorbance): 61.4 µM
C[C@@H]1O[C@@H](O[C@H]2[C@H](O[C@H]3CC[C@]4(C)[C@H]5CC=C6[C@@H]7CC(C)(C)CC[C@]7(C(=O)O[C@@H]7O[C@H](CO[C@@H]8O[C@H](CO)[C@@H](O[C@@H]9O[C@@H](C)[C@H](O)[C@@H](O)[C@H]9O)[C@H](O)[C@H]8O)[C@@H](O)[C@H](O)[C@H]7O)CC[C@@]6(C)[C@]5(C)CC[C@H]4C3(C)C)OC[C@H](O)[C@@H]2O)[C@H](O)[C@H](O)[C@H]1O — IC50 (MAL12; enzyme activity; inhibitor): 0.47 µM
Cc1ccc2[nH]c(=O)c(CNC3CCCCC3)cc2c1 — IC50 (Alpha-1A adrenergic receptor (ADRA1A, Homo sapiens, UniProt P35348, I178V/M292L); calcium signal; antagonist): 1.62 µM
Cc1cc([N+](=O)[O-])ccc1NC(=O)Cn1cc(CSc2nc3ccccc3cc2/C=N/NC(N)=S)nn1 — IC50 (MAL12; enzyme activity; inhibitor): 307 µM
CC(=O)OC[C@H]1O[C@@H](OC[C@H]2O[C@@H](OC(=O)[C@]34CCC(C)(C)C[C@H]3C3=CC[C@@H]5[C@@]6(C)CC[C@H](O[C@@H]7OC[C@H](O)[C@H](O)[C@H]7O[C@@H]7O[C@H](CO)[C@@H](O)[C@H](O)[C@H]7O)C(C)(C)[C@@H]6CC[C@@]5(C)[C@]3(C)CC4)[C@H](O)[C@@H](O)[C@@H]2O)[C@H](O)[C@@H](O)[C@@H]1O[C@@H]1O[C@@H](C)[C@H](O)[C@@H](O)[C@H]1O — IC50 (MAL12; enzyme activity; inhibitor): 0.75 µM
Cc1cccc(NC(=O)Cn2cc(CSc3nc4ccccc4cc3/C=N/NC(N)=S)nn2)c1 — IC50 (MAL12; enzyme activity; inhibitor): 247 µM
COc1cc(C(c2c(O)c3ccccc3oc2=O)c2c(O)c3ccccc3oc2=O)ccc1OCc1cn(CC(=O)Nc2ccc(C)cc2)nn1 — IC50 (MAL12; enzyme activity; inhibitor; absorbance): 41.1 µM
